These results are taken from ChEMBL document CHEMBL1142901, “Design and synthesis of pyrimido[4,5-b][1,4]benzothiazine derivatives, as potent 15-lipoxygenase inhibitors” (Bioorg Med Chem, 2007).

pIC50: −log10 of the molar value.

Series [1] is described as follows: Inhibition of soybean 15-lipoxygenase. More on the design: species or system Glycine max. The gist of the method: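 Soybean 15-lipoxygenase (final 167 U/mL, kept on ice) in 0.2 M borate buffer pH 9.00 with linoleic acid (134 µM) substrate. Activity followed as absorbance increase at 234 nm from 30 to 90 s after enzyme addition. Compounds added in ethanol (final 1%); ethanol-only uninhibited controls measured at regular intervals. IC50 by linear interpolation between points around 50% activity.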

Series [2] can be described thus: Partition co-efficient, log P of the compound. It counts as physicochemical. The following applies: octanol/water.

Take `Cc1nc(N2CCOCC2)nc2c1Nc1ccccc1S2`: the negative-log IC50 (pIC50) in series [1] is 4.28. This compound also displayed a logP in series [2] of 1.7.
Regarding `Cc1nc(N2CCC(O)CC2)nc2c1Nc1ccccc1S2`, the negative logarithm of the IC50 (pIC50) in series [1] was less than 3.70. Moreover, the lipophilicity (logP) in series [2] was determined as 1.95.
On the same counts, the results for `CCN1CCN(c2nc(C)c3c(n2)Sc2ccccc2N3)CC1` are 4.47 and 2.19.
On the same counts, the results for `Cc1nc(N2CCN(C)CC2)nc2c1Nc1ccccc1S2` are 4.74 and 1.95.
`Cc1nc(N2CCC(C)CC2)nc2c1Nc1ccccc1S2` had a negative logarithm of the IC50 (pIC50) in series [1] of 4.12. This compound returned a log partition coefficient (logP) in series [2] of 2.98.
On the same counts, the results for `Cc1nc(N2CCCCC2)nc2c1Nc1ccccc1S2` are 4.24 and 2.74.
In series [1], `Cc1nc(N2CCCC2)nc2c1Nc1ccccc1S2` gave a negative logarithm of the IC50 (pIC50) of 4.32. The compound also displayed a log partition coefficient (logP) in series [2] of 2.49.
The compound `Cc1nc(N2CCN(c3ccccc3)CC2)nc2c1Nc1ccccc1S2` had a negative-log IC50 (pIC50) in series [1] of less than 3.70. The same compound displayed a logP in series [2] of 3.15.
